Target: urease (Canavalia ensiformis, UniProt P07374)
Assay: In vitro urease inhibition assay
Type: biochemical
Summary of the method: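 Enzyme preincubated with test compound in phosphate buffer (pH 6.8) for 10 min at 37 °C, then phenol and alkali reagents added. Absorbance read at 625 nm, with thiourea as the standard inhibitor. Percent inhibition calculated from absorbance, run in triplicate.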

Sequence of urease (P07374 whole entry, looked up): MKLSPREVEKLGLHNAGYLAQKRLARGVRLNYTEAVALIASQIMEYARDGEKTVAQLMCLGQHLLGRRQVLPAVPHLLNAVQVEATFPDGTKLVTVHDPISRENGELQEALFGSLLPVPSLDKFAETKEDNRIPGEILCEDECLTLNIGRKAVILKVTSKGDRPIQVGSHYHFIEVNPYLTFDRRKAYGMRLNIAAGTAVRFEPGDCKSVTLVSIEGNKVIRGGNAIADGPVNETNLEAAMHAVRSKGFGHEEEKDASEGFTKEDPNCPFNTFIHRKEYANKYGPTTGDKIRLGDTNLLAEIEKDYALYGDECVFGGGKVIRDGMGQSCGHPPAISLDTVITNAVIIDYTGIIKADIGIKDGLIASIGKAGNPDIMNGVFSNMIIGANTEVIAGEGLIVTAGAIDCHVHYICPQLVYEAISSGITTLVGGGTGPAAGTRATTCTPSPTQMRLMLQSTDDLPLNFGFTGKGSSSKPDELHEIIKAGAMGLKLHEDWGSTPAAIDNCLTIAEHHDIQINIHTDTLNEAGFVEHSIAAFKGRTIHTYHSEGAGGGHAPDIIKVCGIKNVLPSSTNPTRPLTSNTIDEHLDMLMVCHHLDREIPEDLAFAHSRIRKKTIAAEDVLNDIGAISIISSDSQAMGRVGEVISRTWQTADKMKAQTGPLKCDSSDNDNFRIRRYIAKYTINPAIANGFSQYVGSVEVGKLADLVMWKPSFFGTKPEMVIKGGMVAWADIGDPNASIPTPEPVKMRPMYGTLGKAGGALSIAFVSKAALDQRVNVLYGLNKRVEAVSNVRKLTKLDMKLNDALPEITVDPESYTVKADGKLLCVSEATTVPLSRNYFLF

Row | IC50 [µM] | SMILES
1 | 53.7 ± 3.81 | CC(C(=O)NN=Cc1cccc2ccccc12)c1ccc(-c2ccccc2)c(F)c1 (stereo not drawn) [Compound 4, 2-(2-Fluoro-[1,1′-biphenyl]-4-yl)-N′-(naphthalen-1-ylmethylene)propanehydrazide]
2 | 25.1 ± 1.13 | CC(C(=O)NN=Cc1ccc(O)c(O)c1O)c1ccc(-c2ccccc2)c(F)c1 (stereo not drawn) [Compound 5, 2-(2-Fluoro-[1,1′-biphenyl]-4-yl)-N′-(2,3,4-trihydroxybenzylidene)propanehydrazide]
3 | 53.7 ± 3.82 | CC(C(=O)NN=Cc1ccccc1N)c1ccc(-c2ccccc2)c(F)c1 (stereo not drawn) [Compound 6, N′-(2-Aminobenzylidene)-2-(2-fluoro-[1,1′-biphenyl]-4-yl)propanehydrazide]
4 | 29.2 ± 1.12 | CC(C(=O)NN=Cc1cccc([N+](=O)[O-])c1)c1ccc(-c2ccccc2)c(F)c1 (stereo not drawn) [Compound 7, 2-(2-Fluoro-[1,1′-biphenyl]-4-yl)-N′-(3-nitrobenzylidene)propanehydrazide]
5 | 58.3 ± 3.34 | COc1ccc(Br)cc1C=NNC(=O)C(C)c1ccc(-c2ccccc2)c(F)c1 (stereo not drawn) [Compound 8, N′-(5-Bromo-2-methoxybenzylidene)-2-(2-fluoro-[1,1′-biphenyl]-4-yl)propanehydrazide]
6 | 55.8 ± 3.04 | COc1ccc(C=NNC(=O)C(C)c2ccc(-c3ccccc3)c(F)c2)c(OC)c1OC (stereo not drawn) [Compound 9, 2-(2-Fluoro-[1,1′-biphenyl]-4-yl)-N′-(2,3,4-trimethoxybenzylidene)propanehydrazide]
7 | 50.7 ± 5.17 | CC(C(=O)NN=Cc1cc([N+](=O)[O-])ccc1Cl)c1ccc(-c2ccccc2)c(F)c1 (stereo not drawn) [Compound 10, N′-(2-Chloro-5-nitrobenzylidene)-2-(2-fluoro-[1,1′-biphenyl]-4-yl)propanehydrazide]
8 | 52.7 ± 3.56 | CCOc1ccc(C=NNC(=O)C(C)c2ccc(-c3ccccc3)c(F)c2)c(OC)c1 (stereo not drawn) [Compound 11, N′-(4-Ethoxy-2-methoxybenzylidene)-2-(2-fluoro-[1,1′-biphenyl]-4-yl)propanehydrazide]
9 | 56.1 ± 4.89 | COc1cc(C=NNC(=O)C(C)c2ccc(-c3ccccc3)c(F)c2)ccc1F (stereo not drawn) [Compound 12, N′-(4-Fluoro-3-methoxybenzylidene)-2-(2-fluoro-[1,1′-biphenyl]-4-yl)propanehydrazide]
10 | 81 ± 8.43 | CCOc1cc(C=NNC(=O)C(C)c2ccc(-c3ccccc3)c(F)c2)ccc1OC (stereo not drawn) [Compound 13, N′-(3-Ethoxy-4-methoxybenzylidene)-2-(2-fluoro-[1,1′-biphenyl]-4-yl)propanehydrazide]
11 | 55.7 ± 3.71 | COc1cccc(OC)c1C=NNC(=O)C(C)c1ccc(-c2ccccc2)c(F)c1 (stereo not drawn) [Compound 14, N′-(2,6-Dimethoxybenzylidene)-2-(2-fluoro-[1,1′-biphenyl]-4-yl)propanehydrazide]
12 | 28.6 ± 1.73 | CC(C(=O)N/N=C/c1ccc([N+](=O)[O-])cc1)c1ccc(-c2ccccc2)c(F)c1 (stereo not drawn) [Compound 15, (E)-2-(2-Fluoro-[1,1′-biphenyl]-4-yl)-N′-(4-nitrobenzylidene)propanehydrazide]
13 | 55.7 ± 3.82 | COc1ccc(/C=N/NC(=O)C(C)c2ccc(-c3ccccc3)c(F)c2)c(Cl)c1OC (stereo not drawn) [Compound 16, (E)-N′-(2-Chloro-3,4-dimethoxybenzylidene)-2-(2-fluoro-[1,1′-biphenyl]-4-yl)propanehydrazide]
14 | 26.5 ± 0.44 | COc1cc(C=NNC(=O)C(C)c2ccc(-c3ccccc3)c(F)c2)ccc1Oc1ccccc1 (stereo not drawn) [Compound 18, 2-(2-Fluoro-[1,1′-biphenyl]-4-yl)-N′-(3-methoxy-4-phenoxybenzylidene)propanehydrazide]
15 | 55.7 ± 3.82 | COc1ccccc1C=NNC(=O)C(C)c1ccc(-c2ccccc2)c(F)c1 (stereo not drawn) [Compound 19, 2-(2-Fluoro-[1,1′-biphenyl]-4-yl)-N′-(2-methoxybenzylidene)propanehydrazide]
16 | 58.8 ± 3.99 | CC(C(=O)NN=Cc1ccc(Br)cc1)c1ccc(-c2ccccc2)c(F)c1 (stereo not drawn) [Compound 20, N′-(4-Bromobenzylidene)-2-(2-fluoro-[1,1′-biphenyl]-4-yl)propanehydrazide]
17 | 89.7 ± 8.35 | COc1ccc(C=NNC(=O)C(C)c2ccc(-c3ccccc3)c(F)c2)c(F)c1 (stereo not drawn) [Compound 21, N′-(2-Fluoro-4-methoxybenzylidene)-2-(2-fluoro-[1,1′-biphenyl]-4-yl)propanehydrazide]
18 | 90.7 ± 7.71 | COc1cc(C=NNC(=O)C(C)c2ccc(-c3ccccc3)c(F)c2)cc(OC)c1Br (stereo not drawn) [Compound 22, N′-(4-Bromo-3,5-dimethoxybenzylidene)-2-(2-fluoro-[1,1′-biphenyl]-4-yl)propanehydrazide]
19 | 86.9 ± 8.71 | CC(C(=O)NN=Cc1ccc(Br)cc1F)c1ccc(-c2ccccc2)c(F)c1 (stereo not drawn) [Compound 23, N′-(4-Bromo-2-fluorobenzylidene)-2-(2-fluoro-[1,1′-biphenyl]-4-yl)propanehydrazide]
20 | 79.2 ± 7.94 | COc1ccc(OC)c(C=NNC(=O)C(C)c2ccc(-c3ccccc3)c(F)c2)c1 (stereo not drawn) [Compound 24, N′-(2,5-Dimethoxybenzylidene)-2-(2-fluoro-[1,1′-biphenyl]-4-yl)propanehydrazide]
21 | 59.5 ± 4.28 | CC(C(=O)NN=Cc1cccc(C(F)(F)F)c1)c1ccc(-c2ccccc2)c(F)c1 (stereo not drawn) [Compound 25, 2-(2-Fluoro-[1,1′-biphenyl]-4-yl)-N′-(3-(trifluoromethyl)benzylidene)propanehydrazide]
22 | 78 ± 7.63 | CSc1ccc(C=NNC(=O)C(C)c2ccc(-c3ccccc3)c(F)c2)cc1 (stereo not drawn) [Compound 26, 2-(2-Fluoro-[1,1′-biphenyl]-4-yl)-N′-(4-(methylthio)benzylidene)propanehydrazide]
23 | 80 ± 8.61 | CC(C(=O)NN=Cc1ccc(O)c(Br)c1)c1ccc(-c2ccccc2)c(F)c1 (stereo not drawn) [Compound 27, N′-(3-Bromo-4-hydroxybenzylidene)-2-(2-fluoro-[1,1′-biphenyl]-4-yl)propanehydrazide]
24 | 58.5 ± 4.28 | CC(C(=O)NN=Cc1ccc(-c2ccccc2)c(F)c1)c1ccc(-c2ccccc2)c(F)c1 (stereo not drawn) [Compound 28, 2-(2-Fluoro-[1,1′-biphenyl]-4-yl)-N′-((2-fluoro-[1,1′-biphenyl]-4-yl)methylene)propanehydrazide]
25 | 57.5 ± 4.27 | Cc1ccc(C=NNC(=O)C(C)c2ccc(-c3ccccc3)c(F)c2)s1 (stereo not drawn) [Compound 29, 2-(2-Fluoro-[1,1′-biphenyl]-4-yl)-N′-((5-methylthiophen-2-yl)methylene)propanehydrazide]
26 | 18.9 ± 0.61 | CC(C(=O)NN=Cc1cccc(O)c1O)c1ccc(-c2ccccc2)c(F)c1 (stereo not drawn) [Compound 30, N′-(2,3-Dihydroxybenzylidene)-2-(2-fluoro-[1,1′-biphenyl]-4-yl)propanehydrazide]
27 | 28.1 ± 1.26 | CC(C(=O)NN=Cc1ccccc1[N+](=O)[O-])c1ccc(-c2ccccc2)c(F)c1 (stereo not drawn) [Compound 31, N′-(2-Nitrobenzylidene)-2-(2-fluoro-[1,1′-biphenyl]-4-yl)propanehydrazide]
